{"data": "Measurements collected from several papers", "observed": "cell growth or viability", "note": "Each line is one published result; the experiments were not run side by side."}
{"Compound": "NNc1nc2c(Cl)cc(Cl)cc2c(=O)n1-c1ccc(Cl)cc1", "cell line": "NIH3T3", "technique": "MTT", "time": "48 h", "IC50": "48.6 µM"}
{"Compound": "COc1cc(C(=O)c2nc(-c3cccc4[nH]ccc34)c(C)[nH]2)cc(OC)c1OC", "cell line": "PC-3", "technique": "MTS", "time": "72 h", "IC50": "0.0192 µM"}
{"Compound": "O=C1Nc2ccccc2/C1=N/N=C/c1cccc([N+](=O)[O-])c1", "cell line": "HUVEC", "technique": "MTT", "time": "48 h", "IC50": "119 µg/mL"}
{"Compound": "CC1=CC(=O)C(C(C)C)=CC1=O", "cell line": "U-251", "technique": "SRB", "time": "48 h", "IC50": "36.9 µM"}
{"Compound": "Cc1c(C)c2c(c(C)c1O)CCC(C)(COc1ccc(CC3SC(=O)NC3=O)cc1)O2 (stereo not drawn)", "cell line": "NIH3T3", "time": "96 h", "IC50": "37.1 µM"}
{"Compound": "CC(=O)O[C@H]1[C@H](OC(C)=O)[C@@H](Nc2cc3cccnc3c3ncccc23)OC[C@@H]1OC(C)=O", "cell line": "HFF-1", "technique": "MTT", "time": "48 h", "notes": "dark", "IC50": "14 µM"}
{"Compound": "O=C(NO)Nc1nc2ccc(Br)cc2c(=O)n1-c1ccccc1", "cell line": "NIH3T3", "technique": "MTT", "time": "48 h", "IC50": "122 µM"}
{"Compound": "CN(C)C(=O)c1cc2cnc(Nc3ccc(-c4ccc5c(=O)cc(N6CCOCC6)oc5c4)cc3)nc2n1C1CCCC1", "cell line": "Kelly", "technique": "ATP luminescence", "time": "72 h", "IC50": "0.19 µM"}
{"Compound": "CC(=O)Nc1ccc(O)cc1", "cell line": "NIH3T3", "time": "96 h", "IC50": "65.4 µM"}
{"Compound": "COc1ccccc1/C=N/N=C1\\C(=O)Nc2ccccc21", "cell line": "HUVEC", "technique": "MTT", "time": "48 h", "IC50": "112 µg/mL"}
{"Compound": "COc1c(Cl)cccc1Nc1c(-c2ccncc2OC[C@@H]2COCCO2)[nH]c2c1C(=O)NCC2", "cell line": "NCI-H2170", "technique": "ATP luminescence", "IC50": "0.0246 µM"}
{"Compound": "Cc1ccc(NNc2nc3ccc(Br)cc3c(=O)n2-c2ccccc2)cc1", "cell line": "NIH3T3", "technique": "MTT", "time": "48 h", "IC50": "14.8 µM"}
{"Compound": "CS(=O)(=O)CCNCc1ccc(-c2ccc3ncnc(Nc4ccc(OCc5cccc(F)c5)c(Cl)c4)c3c2)o1", "cell line": "NCI-H2170", "technique": "ATP luminescence", "IC50": "0.122 µM"}
{"Compound": "NNc1nc2ccc(Br)cc2c(=O)n1-c1ccc(F)cc1", "cell line": "NIH3T3", "technique": "MTT", "time": "48 h", "IC50": "> 200 µM"}
{"Compound": "COc1cc(C(=O)c2nc(-c3ccc4cc[nH]c4c3)c[nH]2)cc(OC)c1OC", "cell line": "PC-3", "technique": "MTS", "time": "72 h", "IC50": "0.0202 µM"}
